# What was measured:
# [1] = target: Glutamate NMDA receptor; Grin1/Grin2b (Rattus norvegicus, UniProt P35439+Q00960); test: Agonist activity at rat recombinant wild type GluN1/GluN2B receptor expressed in Xenopus laevis oocytes by two electrode voltage clamp technique; assay type: cell-based, Oocyte
# Summary of the method: (§1)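 cRNA-injected Xenopus oocytes co-expressing GluN1 with GluN2A, 2B, 2C or 2D; two-electrode voltage clamp at −60 to −40 mV; perfusion with extracellular solution (mM: 90 NaCl, 0.5 BaCl₂, 1 KCl, 0.01 EDTA, 10 HEPES, pH 7.4) always containing 50 μM glycine. Concentration–response data per oocyte fitted to Hill equation; mean logEC₅₀ and nH ± SEM across oocytes.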
# [2] = target: Glutamate NMDA receptor; Grin1/Grin2a (Rattus norvegicus) (UniProt P35439+Q00959); test: Ratio of compound Imax to glutamate Imax for rat recombinant wild type GluN1/GluN2A receptor; assay type: protein-complex assay
# [3] = target: Glutamate NMDA receptor; Grin1/Grin2a (Rattus norvegicus, UniProt P35439+Q00959); test: Agonist activity at rat recombinant wild type GluN1/GluN2A receptor expressed in Xenopus laevis oocytes by two electrode voltage clamp technique; assay type: cell-based, Oocyte; summary of the method: as §1
# [4] = Displacement of [3H]AMPA from AMPA receptor in rat cortical synaptosomes; assay type: subcellular, Brain
# [5] = target: Glutamate NMDA receptor; Grin1/Grin2c (Rattus norvegicus, UniProt P35439+Q00961); test: Agonist activity at rat recombinant wild type GluN1/GluN2C receptor expressed in Xenopus laevis oocytes by two electrode voltage clamp technique; assay type: cell-based, Oocyte; summary of the method: as §1
# Glutamate NMDA receptor = test: Displacement of [3H]CGP39653 from NMDA receptor in rat cortical synaptosomes; assay type: subcellular, Brain
# Summary of the method: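 Rat cortical synaptosome membranes; 2 nM [³H]CGP 39653 (Kd = 6 nM) as radioligand for native NMDA receptors; Ki derived from displacement via Cheng-Prusoff relationship.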
# [6] = Displacement of [3H]KA from KA receptor in rat cortical synaptosomes; assay type: subcellular, Brain
# [7] = target: Ionotropic glutamate receptor NMDA 1/2D (Rattus norvegicus, UniProt P35439+Q62645); test: Agonist activity at rat recombinant wild type GluN1/GluN2D receptor expressed in Xenopus laevis oocytes by two electrode voltage clamp technique; assay type: cell-based, Oocyte; summary of the method: as §1
# [8] = target: Glutamate NMDA receptor; Grin1/Grin2b (Rattus norvegicus) (UniProt P35439+Q00960); test: Ratio of compound Imax to glutamate Imax for rat recombinant wild type GluN1/GluN2B receptor; assay type: protein-complex assay
# [9] = target: Ionotropic glutamate receptor NMDA 1/2D (Rattus norvegicus) (UniProt P35439+Q62645); test: Ratio of compound Imax to glutamate Imax for rat recombinant wild type GluN1/GluN2D receptor; assay type: protein-complex assay
# [10] = target: Glutamate NMDA receptor; Grin1/Grin2c (Rattus norvegicus) (UniProt P35439+Q00961); test: Ratio of compound Imax to glutamate Imax for rat recombinant wild type GluN1/GluN2C receptor; assay type: protein-complex assay
EC50 ([3]; oocyte),SMILES,EC50 [1],Ratio [2],EC50 ([3]; read-out: EC50),Ki [4],EC50 [5],Ki (Glutamate NMDA receptor),Ki [6],EC50 [7],Ratio [8],Ratio [9],Ratio [10]
,N[C@H](C(=O)O)[C@@H]1C[C@@H]1C(=O)O,0.083 µM,0.99,0.262 µM,1.1 µM,0.11 µM,0.0065 µM,0.31 µM,0.036 µM,1.23,1.11,0.9
,NC(C(=O)O)c1ccnn1O (racemic),,0.45,,> 100 µM,,,> 100 µM,,0.58,,0.52
,CCC[C@]1(C(=O)O)C[C@H]1[C@H](N)C(=O)O,15.8 µM,0.67,46.3 µM,> 100 µM,29.9 µM,1.2 µM,21 µM,6.56 µM,1.05,0.89,0.7
Not Active,CCCc1cnn(O)c1[C@@H](N)C(=O)O,105 µM,,,> 100 µM,429 µM,14 µM,> 100 µM,153 µM,0.06,0.37,0.22
,CC[C@]1(C(=O)O)C[C@H]1[C@H](N)C(=O)O,0.272 µM,0.83,1.18 µM,> 100 µM,0.54 µM,0.061 µM,0.61 µM,0.08 µM,1.02,0.91,0.81
,CCCC[C@]1(C(=O)O)C[C@H]1[C@H](N)C(=O)O,10.2 µM,0.65,28.8 µM,> 100 µM,16 µM,1.3 µM,> 100 µM,3.3 µM,1.07,0.94,0.85
,C[C@]1(C(=O)O)C[C@H]1[C@H](N)C(=O)O,0.045 µM,0.94,0.277 µM,29 µM,0.124 µM,0.008 µM,0.11 µM,0.026 µM,1.14,0.83,0.81
